{
  "source": "paper PMC5089614",
  "about": "(British Journal of Clinical Pharmacology, 2016)",
  "key": {"[1]": {"assay": "Single-dose plasma pharmacokinetics of oral ixazomib by hepatic function group", "format": "in vivo, human", "conditions": "for AUC(0-t) / Tmax: human, plasma; for AUC(0-t): oral; for Tmax: po; for Dose-normalized AUC 0–last (total) / Unbound AUC 0-last / Unbound dose-normalized AUC 0–last / C max (total) / Dose-normalized C max (total) / Unbound C max / Unbound dose-normalized C max: geometric mean (%CV)", "method_in_brief": "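Solid tumour patients took a single oral dose on day 1. Moderate impairment was total bilirubin >1.5–3 × ULN and severe >3 × ULN. Plasma was sampled predose and 0.5–336 h post-dose and assayed by validated reverse-phase LC/MS/MS. Parameters were noncompartmental. Dose-normalized values were log-transformed, with ratios and 90% CI versus normal from a mixed-effects ANOVA, group fixed.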"}, "plasma proteins": {"test_system": "plasma proteins", "format": "in vitro ADME, human", "method_in_brief": "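Each patient's predose plasma was spiked with test compound at 70 or 280 ng ml−1 and run in triplicate by rapid equilibrium dialysis. Dialysis was 3 h at 37 °C against isotonic sodium phosphate buffer (120 mM, pH 7.5) across an 8000-Da cut-off membrane. Donor plasma and receiver buffer were each mixed 50:50 with the opposite matrix and quantified by LC/MS/MS.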"}, "[2]": {"conditions": "moderate impairment vs. normal function"}, "[3]": {"conditions": "moderate impairment, 2.3 mg, n = 10"}, "[4]": {"conditions": "moderate impairment, 2.3 mg, n = 13"}, "[5]": {"conditions": "moderate/severe hepatic impairment combined"}, "[6]": {"conditions": "moderate/severe impairment combined vs. normal function"}, "[7]": {"conditions": "severe impairment vs. normal function"}, "[8]": {"conditions": "severe impairment, 1.5 mg, n = 11"}, "[9]": {"conditions": "severe impairment, 1.5 mg, n = 18"}},
  "note": "Like-named read-outs stand apart in the source and are kept apart here.",
  "data": [
    {"molecule": "CC(C)C[C@H](NC(=O)CNC(=O)c1cc(Cl)ccc1Cl)B(O)O", "note": "[ixazomib]", "values": [
      {"measurement": "AUC(0-t)", "setting": "[1]; 1.5 mg", "result": 489, "unit": "ng·h/mL"},
      {"measurement": "AUC(0-t)", "setting": "[1]; 2.3 mg", "result": 846, "unit": "ng·h/mL"},
      {"measurement": "AUC(0-t)", "setting": "[1]; 4 mg", "result": 1160, "unit": "ng·h/mL"},
      {"measurement": "Tmax", "setting": "[1]", "result": "0.95 to 1.5", "unit": "h"},
      {"measurement": "Tmax", "setting": "[1]; 1.5 mg", "result": 1.21, "unit": "h"},
      {"measurement": "Tmax", "setting": "[1]; 2.3 mg", "result": 1.5, "unit": "h"},
      {"measurement": "Tmax", "setting": "[1]; 4 mg", "result": 0.95, "unit": "h"},
      {"measurement": "unbound dose-normalized C max, percent higher than normal hepatic function", "setting": "[1]; moderate hepatic impairment", "result": 27, "unit": "%"},
      {"measurement": "Geometric least squares mean ratio (90% CI), total dose-normalized AUC 0–last", "setting": "[1]; [2]", "result": "1.27 (0.77, 2.11)"},
      {"measurement": "Geometric least squares mean ratio (90% CI), total dose-normalized C max", "setting": "[1]; [2]", "result": "1.21 (0.74, 2.00)"},
      {"measurement": "Geometric least squares mean ratio (90% CI), unbound dose-normalized AUC 0–last", "setting": "[1]; [2]", "result": "1.32 (0.70, 2.50)"},
      {"measurement": "Geometric least squares mean ratio (90% CI), unbound dose-normalized C max", "setting": "[1]; [2]", "result": "1.27 (0.74, 2.18)"},
      {"measurement": "Dose-normalized AUC 0–last (total)", "setting": "[1]; [3]", "result": "368 (49) h·ng ml^−1 mg^−1"},
      {"measurement": "Unbound AUC 0-last", "setting": "[1]; [3]", "result": "7.33 (61) h·ng ml^−1"},
      {"measurement": "Unbound dose-normalized AUC 0–last", "setting": "[1]; [3]", "result": "3.19 (61) h·ng ml^−1 mg^−1"},
      {"measurement": "C max (total)", "setting": "[1]; [4]", "result": "42.5 (63) ng ml^−1"},
      {"measurement": "Dose-normalized C max (total)", "setting": "[1]; [4]", "result": "18.5 (63) ng ml^−1 mg^−1"},
      {"measurement": "Unbound C max", "setting": "[1]; [4]", "result": "0.372 (80) ng ml^−1"},
      {"measurement": "Unbound dose-normalized C max", "setting": "[1]; [4]", "result": "0.162 (80) ng ml^−1 mg^−1"},
      {"measurement": "total dose-normalized C max, percent higher than normal hepatic function", "setting": "[1]; [5]", "result": 17, "unit": "%"},
      {"measurement": "unbound dose-normalized C max, percent higher than normal hepatic function", "setting": "[1]; [5]", "result": 24, "unit": "%"},
      {"measurement": "Geometric least squares mean ratio (90% CI), total dose-normalized AUC 0–last", "setting": "[1]; [6]", "result": "1.20 (0.79, 1.82)"},
      {"measurement": "Geometric least squares mean ratio (90% CI), total dose-normalized C max", "setting": "[1]; [6]", "result": "1.17 (0.77, 1.78)"},
      {"measurement": "Geometric least squares mean ratio (90% CI), unbound dose-normalized AUC 0–last", "setting": "[1]; [6]", "result": "1.27 (0.75, 2.16)"},
      {"measurement": "Geometric least squares mean ratio (90% CI), unbound dose-normalized C max", "setting": "[1]; [6]", "result": "1.24 (0.79, 1.95)"},
      {"measurement": "C max (total)", "setting": "[1]; normal function, 4 mg, n = 12", "result": "61.0 (54) ng ml^−1"},
      {"measurement": "Dose-normalized AUC 0–last (total)", "setting": "[1]; normal function, 4 mg, n = 12", "result": "289 (41) h·ng ml^−1 mg^−1"},
      {"measurement": "Dose-normalized C max (total)", "setting": "[1]; normal function, 4 mg, n = 12", "result": "15.3 (54) ng ml^−1 mg^−1"},
      {"measurement": "Unbound AUC 0-last", "setting": "[1]; normal function, 4 mg, n = 12", "result": "9.65 (50) h·ng ml^−1"},
      {"measurement": "Unbound C max", "setting": "[1]; normal function, 4 mg, n = 12", "result": "0.509 (47) ng ml^−1"},
      {"measurement": "Unbound dose-normalized AUC 0–last", "setting": "[1]; normal function, 4 mg, n = 12", "result": "2.41 (50) h·ng ml^−1 mg^−1"},
      {"measurement": "Unbound dose-normalized C max", "setting": "[1]; normal function, 4 mg, n = 12", "result": "0.127 (47) ng ml^−1 mg^−1"},
      {"measurement": "unbound dose-normalized AUC0–last, percent higher than normal hepatic function", "setting": "[1]; severe hepatic impairment", "result": 23, "unit": "%"},
      {"measurement": "unbound dose-normalized C max, percent higher than normal hepatic function", "setting": "[1]; severe hepatic impairment", "result": 21, "unit": "%"},
      {"measurement": "Geometric least squares mean ratio (90% CI), total dose-normalized AUC 0–last", "setting": "[1]; [7]", "result": "1.13 (0.69, 1.84)"},
      {"measurement": "Geometric least squares mean ratio (90% CI), total dose-normalized C max", "setting": "[1]; [7]", "result": "1.14 (0.72, 1.82)"},
      {"measurement": "Geometric least squares mean ratio (90% CI), unbound dose-normalized AUC 0–last", "setting": "[1]; [7]", "result": "1.23 (0.66, 2.29)"},
      {"measurement": "Geometric least squares mean ratio (90% CI), unbound dose-normalized C max", "setting": "[1]; [7]", "result": "1.21 (0.74, 2.01)"},
      {"measurement": "Unbound AUC 0-last", "setting": "[1]; [8]", "result": "4.44 (63) h·ng ml^−1"},
      {"measurement": "Unbound dose-normalized AUC 0–last", "setting": "[1]; [8]", "result": "2.96 (63) h·ng ml^−1 mg^−1"},
      {"measurement": "C max (total)", "setting": "[1]; [9]", "result": "26.1 (70) ng ml^−1"},
      {"measurement": "Dose-normalized C max (total)", "setting": "[1]; [9]", "result": "17.4 (70) ng ml^−1 mg^−1"},
      {"measurement": "Unbound C max", "setting": "[1]; [9]", "result": "0.232 (84) ng ml^−1"},
      {"measurement": "Unbound dose-normalized C max", "setting": "[1]; [9]", "result": "0.154 (84) ng ml^−1 mg^−1"},
      {"measurement": "bound fraction (mean ± SD)", "setting": "plasma proteins; moderate hepatic impairment group", "result": "99.1 ± 0.37", "unit": "%"},
      {"measurement": "bound fraction (mean ± SD)", "setting": "plasma proteins; normal hepatic function group", "result": "99.2 ± 0.34", "unit": "%"},
      {"measurement": "bound fraction (mean ± SD)", "setting": "plasma proteins; severe hepatic impairment group", "result": "99.0 ± 0.45", "unit": "%"}
    ]}
  ]
}
